# Shown are actives, neighbours in structure and some others; about 4.2% of the full set was active somewhere.
# hERG protect – shields human hERG channel from block by proarrhythmic agents; activation (rescue from dofetilide block), less the hit threshold, % at 10 µM; actives 0.51% (n = 310,000); AID 1511; CHO-hERG, FluxOR thallium flux, dofetilide IC70 present; Q12809;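 active = activation above the mean of controls blocked by dofetilide plus 5 SD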;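 note: thallium influx through hERG after potassium depolarization seen as dye fluorescence rise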
# Target sequence (Q12809 whole entry, looked up): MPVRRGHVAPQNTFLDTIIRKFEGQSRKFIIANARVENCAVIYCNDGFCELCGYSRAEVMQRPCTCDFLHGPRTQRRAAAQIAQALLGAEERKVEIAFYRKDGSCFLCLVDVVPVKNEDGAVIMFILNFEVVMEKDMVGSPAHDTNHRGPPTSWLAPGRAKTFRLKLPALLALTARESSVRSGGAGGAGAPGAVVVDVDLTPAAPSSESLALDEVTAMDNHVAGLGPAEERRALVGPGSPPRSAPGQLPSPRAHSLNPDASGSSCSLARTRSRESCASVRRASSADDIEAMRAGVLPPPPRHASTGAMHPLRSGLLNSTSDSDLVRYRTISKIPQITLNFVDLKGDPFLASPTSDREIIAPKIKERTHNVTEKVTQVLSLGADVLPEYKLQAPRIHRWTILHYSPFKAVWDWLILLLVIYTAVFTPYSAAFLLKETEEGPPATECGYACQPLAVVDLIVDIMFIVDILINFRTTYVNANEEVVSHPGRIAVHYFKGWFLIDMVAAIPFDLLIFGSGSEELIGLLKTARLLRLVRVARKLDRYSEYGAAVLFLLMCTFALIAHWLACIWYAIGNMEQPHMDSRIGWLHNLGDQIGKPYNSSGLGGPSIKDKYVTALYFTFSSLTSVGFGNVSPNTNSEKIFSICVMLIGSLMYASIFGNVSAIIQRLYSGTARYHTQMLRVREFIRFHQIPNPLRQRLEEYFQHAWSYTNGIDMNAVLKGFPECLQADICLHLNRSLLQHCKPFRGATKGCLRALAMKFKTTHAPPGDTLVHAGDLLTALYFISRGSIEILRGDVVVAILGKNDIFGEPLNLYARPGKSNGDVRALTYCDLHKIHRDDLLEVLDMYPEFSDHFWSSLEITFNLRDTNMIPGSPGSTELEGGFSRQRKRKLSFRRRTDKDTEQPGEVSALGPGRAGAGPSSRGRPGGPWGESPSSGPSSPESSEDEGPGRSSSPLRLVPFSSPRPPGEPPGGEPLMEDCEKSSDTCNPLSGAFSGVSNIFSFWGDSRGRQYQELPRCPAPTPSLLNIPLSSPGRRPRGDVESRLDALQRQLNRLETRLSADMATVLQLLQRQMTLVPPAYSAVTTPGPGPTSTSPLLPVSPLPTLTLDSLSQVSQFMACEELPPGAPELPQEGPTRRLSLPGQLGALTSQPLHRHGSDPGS
# AI-2 QS modul – modulators of Vibrio harveyi AI-2 quorum sensing system; Vibrio harveyi JMH597 AI-2 luminescence/OD600 ratio, 9 h; active compounds read low; strain lacks LuxN and CqsS sensors; 0 = neutral-control median; activity change, % at 7.5 µM; actives 0.4% (n = 300,000); AID 2094; in the data active = activity change below about -75%, passing the limit was not always enough;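 note: luminescence divided by OD600 gain over 9 h not by final OD600 alone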
# KCC2 mod – modulators of human KCC2 chloride dependent transport; KCC2 cells, thallium flux FluoZin-2 fluorescence; B-score of Tl+ flux slope (higher = more flux/activation; lower = inhibition) at 10 µM; actives 2.2% (n = 190,000); AID 1456;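 active = thallium flux slope and its plate-corrected score both differing from the plate sample mean at a set confidence after two filtering rounds, in either direction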;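 note: slope of fluorescence scaled to starting intensity during 10 to 20 s after thallium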
# Mot1-301 SUMO – blocks SUMOylation pathway, rescuing yeast Mot1-301 growth | S. cerevisiae Mot1-301 growth rescue, ATP luminescence, 38.5C; percent above DMSO median, 100 means doubled | growth rescue, % at 18.8 µM | actives 1% (n = 320,000) | AID 2716;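 active = every valid replicate shows activation above 250% relative to neutral control wells; inactive = the rest, any valid replicate at or below 250%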;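 note: OY570 slx delta 5 strain wells were the positive control but not used for scaling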
# KCNQ1 inh – human KCNQ1 channel inhibition; P51787; CHO-K1 KCNQ1, FluxOR thallium flux fluorescence; active compounds read high; B-score at 10 µM; actives 1.3% (n = 310,000); AID 2642;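 active = compounds whose thallium flux B-score, printed positive for inhibition, exceeds three library SD while starting fluorescence stays within three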;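 note: channel opened by potassium depolarization with thallium stimulus after 20 min compound exposure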
# KCNQ1 pot – human KCNQ1 channel potentiation or activation; P51787; CHO-K1 KCNQ1, thallium flux FluxOR fluorescence; active compounds read high; B-score at 10 µM; actives 0.35% (n = 310,000); AID 2648;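 active = fluorescence ratio B-score, a plate-corrected score, at least three library SD, with initial intensity B-score within 5 SD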
#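 System: Stable KCNQ1 CHO-K1 line | Incubation: 90 min dye loading and 20 min compound exposure, both at room temperature | Measure: Ratio B score | Medium: Assay buffer for compound exposure, DMSO matched across wells | Compound dosing: Single-concentration screen | Probe or stimulus: K+/Tl+ depolarizing stimulus | Measured by: Kinetic FluxOR fluorescence, 10 s baseline plus 110 s post-stimulus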
# Mot1 SUMO dose – inhibits SUMO pathway, affecting Mot1-301 yeast growth. AID 493004. growth activity, percent, % at 42 µM. shares compounds with Mot1-301 SUMO. S. cerevisiae Mot1-301 galactose growth, ATP luminescence, 24 h; -100 = growth of slx-deleted rescue strain. 2,300 tested, under 10 active;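 active = Signal drops as the depositor expects, and the fitted half-maximal dose is no more than ten times the top valid tested dose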;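 note: more negative values mean stronger growth rescue toward the control strain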
# Active calls of the source: *; i = inactive; / = no result shown; + = active, no number; [ ] = dose if it differs, or a comment.
SMILES,hERG protect,AI-2 QS modul,KCC2 mod,Mot1-301 SUMO,KCNQ1 inh,KCNQ1 pot,Mot1 SUMO dose
Cc1ccc(/C=C/C(=O)c2ccc([N+](=O)[O-])o2)cc1,-7,10,/,+,i,i,0
Cc1nnc(SCC(=O)N(CCC#N)c2ccc3c(c2)OCCO3)s1,/,/,/,7,/,/,/
COCCNC(=S)N/N=C(\C)c1ccc(Cl)c(Cl)c1Cl,-13,10,3.2,16,i,i,/
N/C(=N\N=C\c1ccc(O)cc1)c1nonc1N,-11,13,0.89,488*,i,i,-1
CCOc1ccccc1Nc1nc2ccccc2n1C(C)C,-9,11,-0.89,-9,i,i,/
C/C(=N\N1CCN(Cc2ccccc2Cl)CC1)c1ccc([N+](=O)[O-])cc1,-7,-5,0.68,832*,i,i,1
CCOC(=O)Cc1csc(NC(=O)/C=C/c2ccc(Cl)cc2)n1,-7,-6,-0.3,5,i,i,/
CCN(CC)CCNC(=O)c1c(O)c2c([nH]c1=O)CCCC2,-11,18,/,-4,i,i,/
CSc1nsc(SCC(=O)Nc2cccc(C(=O)O)c2)n1,1,17,/,782*,i,i,1
CC(=O)N(C)c1ccc(N2CCOCC2)c2c1C(=O)c1ccccc1C2=O,-8,12,/,456*,i,i,1
Cc1c(NP(=O)(c2ccc(Br)cc2)c2ccc(Br)cc2)c(=O)n(-c2ccccc2)n1C,-9,13,-0.056,381*,i,i,0
OCCN1CCN(C2CCC(c3ccc(F)cc3)c3ccc(F)cc32)CC1 (stereo not given),-15,6,/,3,i,i,/
CCOc1ncccc1C(=O)OCC(=O)NCc1ccc2c(c1)OCO2,-10,16,0.28,0,i,i,/
COC(=O)C1C2C=CC3(CN(CCc4ccccc4)C(=O)C13)O2 (stereo not given),-6,15,1.2,429*,i,i,0[21 µM]
CN(c1ccccc1)S(=O)(=O)c1cccc(C(=O)Nc2nn[nH]n2)c1,-9,22,/,10,i,i,/
Cc1cc(Br)ccc1NC(=O)C1CCN(S(=O)(=O)c2cnc[nH]2)CC1,-9,27,/,-9,i,i,/
COc1ccc2c(c1)[C@H]1[C@H](CO2)[C@H](c2ccccc2)[C@]2(C)C(=O)Nc3ccc(F)cc3C(=O)N12,/,/,/,904*,/,/,-1
Nc1nnnn1CC(=O)N/N=C/c1cccs1,-8,15,0.31,627*,i,i,0
CCOc1nc(-c2ccccc2)ccc1-c1noc(-c2cccs2)n1,-3,7,0.34,/,i,i,/
O=C(CCC1CCCN(C(=O)Cc2cccc(F)c2)C1)N1CCN(c2ccccn2)CC1 (stereo not given),-8,12,-2.8,426*,i,i,0
CC1CCCCN1C(=O)/C(=C\c1ccccc1)c1ccccc1 (stereo not given),-10,2,-0.56,-16,i,i,/
O=C(N/N=C/c1cccs1)c1cncc(Br)c1,0,8,2.2,470*,i,i,-1
Oc1ccc(C2=CSC3=NCCN23)cc1O,0,-1,/,718*,i,i,0
CN(CC(=O)Nc1ccccc1Sc1ccccc1)Cc1nc2ccccc2c(=O)[nH]1,-4,16,-2.3,704*,i,i,0
O=C(Cn1cnc2ccccc2c1=O)c1ccc(OC(F)F)cc1,-11,-46,/,513*,i,i,0
SMILES,hERG protect,AI-2 QS modul,KCC2 mod,Mot1-301 SUMO,KCNQ1 inh,KCNQ1 pot,Mot1 SUMO dose
O=C(CSc1nc(-c2ccccc2)cc(=O)[nH]1)Nc1ccc(Br)cc1,-4,0,/,423*,i,i,-1
CCCCOCCCNS(=O)(=O)Cc1ccccc1,-9,26,/,366*,i,i,0
N/C(=N\OC(=O)CCC1CCCC1)c1ccc([N+](=O)[O-])cc1,-9,23,0.64,597*,i,i,-1
O=C(O)c1cccc2c1C(=O)c1ccc(-c3ccc(Cl)c(C(F)(F)F)c3)cc1S2(=O)=O,/,/,/,-13,/,/,/
COc1cc(C[C@@H](C)[C@@H](C)Cc2ccc(O)c(OC)c2)ccc1O,/,/,/,20,/,/,/
O=C(c1cc(Cl)c(=O)n(Cc2ccc(Cl)cc2)c1)N1CCOCC1,-10,20,-0.001,658*,i,i,0
COCCn1c(SCC(=O)NCc2cccs2)nnc1-c1ccc(OC)cc1,-8,22,/,916*,i,i,-1
O=C(NC1CC2CCC1C2)c1ccc(CN2CCOCC2)cc1 (stereo not given),-5,5,-0.59,/,i,i,/
NC(=S)NC(c1ccccc1)c1ccncc1 (stereo not given),-13,20,/,-9,i,i,/
CCN(CC)CCNC(C(=O)Nc1cc(C(F)(F)F)ccc1Cl)c1ccccc1 (stereo not given),-14,14,0.77,15,i,i,/
CCCn1c(C(O)c2cccc(OC)c2)nc2ccccc21 (stereo not given),-2,18,/,/,i,i,/
COCCn1c(N)c(N(Cc2ccccc2)C(=O)CN2C(=O)NC(C)(c3ccccc3)C2=O)c(=O)[nH]c1=O (stereo not given),-10,7,/,531*,i,i,0
COc1ccc(N2C(=O)CC(NCc3cccs3)C2=O)cc1 (stereo not given),-14,0,0.38,359*,i,i,1
O=S(=O)(c1ccc(N2CCC(c3ccc(Cl)cc3)=N2)cc1)N(CCO)CCO,-10,9,-0.69,-5,i,i,/
Nc1ccc(NC(=O)c2ccco2)c(Cl)c1,-9,25,/,439*,i,i,0
Cn1c(=O)c2c(nc(SCCN3CCOCC3)n2C)n(C)c1=O,-3,3,/,10,i,i,/
CC(C)c1ccc(C2C(C(=O)c3ccco3)=C(O)C(=O)N2CCN2CCOCC2)cc1 (stereo not given),-5,29,/,+,i,i,0
CCCCc1ccc(NC(=S)NCc2ccc(OC)cc2)cc1,-6,5,0.18,8,i,i,/
CN1/C(=C\C(=O)C(F)F)C(C)(C)c2ccccc21,-5,-13,/,-19,i,i,/
COc1cccc(-c2ocnc2C(=O)Nc2ccc3c(c2)CCC3)c1,-4,12,/,430*,i,i,0
